Results on 14 molecules are retold here after ChEMBL document CHEMBL1125156, “Inhibitors of human leukocyte proteinase-3” (J Med Chem, 1990).

Activity calls are given as the source filed them. No cut-off for these calls is given here.

The target in assay [1] is T1, Myeloblastin (Homo sapiens) (UniProt P24158).
T1 sequence (whole entry): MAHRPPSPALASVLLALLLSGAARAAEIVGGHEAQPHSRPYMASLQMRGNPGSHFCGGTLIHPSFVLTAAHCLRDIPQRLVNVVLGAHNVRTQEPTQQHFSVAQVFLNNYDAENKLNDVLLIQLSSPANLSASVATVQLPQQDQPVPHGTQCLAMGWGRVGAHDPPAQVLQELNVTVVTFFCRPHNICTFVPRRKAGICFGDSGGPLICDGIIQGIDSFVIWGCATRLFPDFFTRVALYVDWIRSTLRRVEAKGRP
The experiment in a line: Evaluated for the inhibition of Human leukocyte Proteinase 3 (PR-3). Put shortly: (§1)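 PR-3 purified from polymorphonuclear leukocyte granules. Inhibitor in DMSO was incubated with enzyme in 0.1 M phosphate, pH 6.5, in a constant-temperature bath. Aliquots taken over time went into BOC-Ala-p-nitrophenol (20 mM acetonitrile stock) in phosphate buffer. After 30 s, A347.5 was read for 1 min. kobs came from ln(vt/v0) versus time and is reported as kobs/[I] (M-1 s-1).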

In assay [2] the target is T1, Myeloblastin (Homo sapiens). As to the kind of experiment: Evaluated for the inhibition of Human leukocyte Proteinase 3 (PR-3) following a 10-min incubation with a 50-fold excess of inhibitor. To be noted: concentration not given here.
The target in assay [3] is T2, Neutrophil elastase (Homo sapiens) (UniProt P08246).
T2 sequence (whole entry): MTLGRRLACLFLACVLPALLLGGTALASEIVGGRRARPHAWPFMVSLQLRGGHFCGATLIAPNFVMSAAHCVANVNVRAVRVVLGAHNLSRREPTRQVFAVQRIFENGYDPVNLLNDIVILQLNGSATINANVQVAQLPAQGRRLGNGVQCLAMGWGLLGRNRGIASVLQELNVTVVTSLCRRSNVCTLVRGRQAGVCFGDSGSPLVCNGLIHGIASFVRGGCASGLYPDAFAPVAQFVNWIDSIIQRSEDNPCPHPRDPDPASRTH
As to the kind of experiment: Evaluated for the inhibition of Human leukocyte elastase.

The target in assay [4] is T1, Myeloblastin (Homo sapiens). As to the kind of experiment: Evaluated for the inhibition of Human leukocyte Proteinase 3 (PR-3); Inactive. Put shortly: as §1

Consider `CC(C)CC1CC(=O)N(OS(=O)(=O)/C=C/c2ccccc2)C1=O` (stereo not drawn), for which the K obs / 1 in assay [1] worked out at 10400 M⁻¹ s⁻¹.
On the same count and under the same terms, in the case of `CCC1CC(=O)N(OS(C)(=O)=O)C1=O` (stereo not drawn) it was 13400 M⁻¹ s⁻¹.
As usually defined, the inhibition is the relative decrease from the control value, in per cent. In assay [2], `O=C1CC(Cc2ccccc2)C(=O)N1OS(=O)(=O)/C=C/c1ccccc1` (stereo not drawn) came in with an inhibition of less than 35%.
In the case of `CC(C)C1CC(=O)N(OS(C)(=O)=O)C1=O` (stereo not drawn), the K obs / 1 in assay [1] turned out to be 2200 M⁻¹ s⁻¹.
Consider `CC(C)C1CC(=O)N(OS(=O)(=O)/C=C/c2ccccc2)C1=O` (stereo not drawn), for which the K obs / 1 in assay [1] is 8100 M⁻¹ s⁻¹; in assay [3], 100000 M⁻¹ s⁻¹.
`CC1CC(=O)N(OS(=O)(=O)/C=C/c2ccccc2)C1=O` (stereo not drawn) gave a K obs / 1 in assay [1] of 4500 M⁻¹ s⁻¹.
On to `CCCC1CC(=O)N(OS(C)(=O)=O)C1=O` (stereo not drawn), for which the K obs / 1 in assay [1] and in assay [3] was 8600 M⁻¹ s⁻¹ in each case.
As for `O=C1CCC(=O)N1OS(=O)(=O)/C=C/c1ccccc1`, the inhibition in assay [2] was less than 35%.
For `CC(C)CC1CC(=O)N(OS(C)(=O)=O)C1=O` (stereo not drawn), the K obs / 1 in assay [1] worked out at 1200 M⁻¹ s⁻¹.
`CS(=O)(=O)ON1C(=O)CCC1=O`: the “K obs / 1” value in assay [4] was “inactive”.
`CCCCC1CC(=O)N(OS(C)(=O)=O)C1=O` (stereo not drawn): the K obs / 1 was 800 M⁻¹ s⁻¹ in assay [1] and 4100 M⁻¹ s⁻¹ in assay [3].
In assay [1], `CCCCC1CC(=O)N(OS(=O)(=O)/C=C/c2ccccc2)C1=O` (stereo not drawn) had a K obs / 1 of 3800 M⁻¹ s⁻¹.
As for `CC1CC(=O)N(OS(C)(=O)=O)C1=O` (stereo not drawn), the K obs / 1 in assay [1] is 2300 M⁻¹ s⁻¹.
As for `CS(=O)(=O)ON1C(=O)CC(Cc2ccccc2)C1=O` (stereo not drawn), the “K obs / 1” value in assay [4] was “inactive”. Besides, in assay [3], the K obs / 1 was determined as 1100 M⁻¹ s⁻¹.
